Results on 2 molecules are retold here after ChEMBL document CHEMBL1143775, “Convenient one pot synthesis of some novel derivatives of thiazolo[2,3-b]dihydropyrimidinone possessing 4-methylthiophenyl moiety and evaluation of their antibacterial and antifungal activities” (2007).

As usually defined, the MIC is the smallest concentration in the dilution series that meets the test's criterion for growth inhibition. Low values mean greater potency, high ones weaker potency.

Type in all cases: functional
Experiment [1] relates to Klebsiella pneumoniae. Put plainly: Antibacterial activity against Klebsiella pneumoniae at 10 ug/ml. The following applies: read-out: IZ. In a few lines: (§1)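 Compound-loaded discs were placed on nutrient agar inoculated separately with fresh bacterial strains. Plates were incubated at 37 °C for 24 h with separate solvent and growth controls. Zone of inhibition and MIC were measured. Ciprofloxacin was the reference drug.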

The test system of experiment [2] is Aspergillus fumigatus. Put plainly: Antifungal activity against Aspergillus fumigatus NCIM 902 by dilution method. In a few lines: (§2)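 Serial dilution method on Sabouraud agar (peptone, D-glucose, agar; pH 5.7) seeded with a saline spore suspension made from a loopful of each strain. Plates were dried for 1 h at incubator temperature. Test solutions in DMSO went into punched wells, with a DMSO control. Incubation was at 37 °C for 3–4 days. Zone of inhibition and MIC were read against ciclopiroxolamine as standard.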

Experiment [3] concerns Escherichia coli. Briefly: Antibacterial activity against Escherichia coli ATCC 25922 at 10 ug/ml. The following applies: read-out: IZ. In a few lines: as §1
Experiment [4] concerns Pseudomonas aeruginosa. Briefly: Antibacterial activity against Pseudomonas aeruginosa ATCC 27853. Put shortly: as §1
Experiment [5] deals with Staphylococcus aureus. Put plainly: Antibacterial activity against Staphylococcus aureus ATCC 25923. Put shortly: as §1
Experiment [6] concerns Staphylococcus aureus. Put plainly: Antibacterial activity against Staphylococcus aureus ATCC 25923 at 10 ug/ml by disk diffusion method. Conditions: read-out: IZ. In a few lines: as §1
The subject of experiment [7] is Aspergillus flavus. Briefly: Antifungal activity against Aspergillus flavus NCIM 524 by dilution method. In a few lines: as §2
Experiment [8] deals with Escherichia coli. Briefly: Antibacterial activity against Escherichia coli ATCC 25922. Put shortly: as §1
The subject of experiment [9] is Candida albicans. Briefly: Antifungal activity against Candida albicans NCIM 3100 at 10 ug/ml. Conditions: read-out: IZ. Put shortly:
as §2

Experiment [10] relates to Candida albicans. Briefly: Antifungal activity against Candida albicans NCIM 3100 by dilution method. In a few lines:
as §2

Experiment [11] concerns Aspergillus flavus. Briefly: Antifungal activity against Aspergillus flavus NCIM 524 at 10 ug/ml. The following applies: read-out: IZ. Put shortly:
as §2

The subject of experiment [12] is Klebsiella pneumoniae. Put plainly: Antibacterial activity against Klebsiella pneumoniae. In a few lines: as §1
For experiment [13], the system named is Aspergillus fumigatus. Briefly: Antifungal activity against Aspergillus fumigatus NCIM 902 at 10 ug/ml. Conditions: read-out: IZ. In a few lines: as §2
Experiment [14] concerns Pseudomonas aeruginosa. Put plainly: Antibacterial activity against Pseudomonas aeruginosa ATCC 27853 at 10 ug/ml. Conditions: read-out: IZ. In a few lines: as §1
Experiment [15] relates to Talaromyces marneffei. Briefly: Antifungal activity against Penicillium marneffei at 10 ug/ml. The following applies: read-out: IZ. In a few lines: as §2
The subject of experiment [16] is Talaromyces marneffei. Put plainly: Antifungal activity against Penicillium marneffei by dilution method. Put shortly: as §2

≈ marks a conversion by molar mass, not a printed value.

Consider `CCOC(=O)C1=C(C)N=c2s/c(=C\c3ccc(SC)cc3)c(=O)n2C1c1ccc(SC)cc1` (configuration not stated), for which the zone of inhibition at 10 µg/mL stood at 12 mm in the experiment on Klebsiella pneumoniae [1]; 12 mm in the experiment on Escherichia coli [3]; 10 mm with Staphylococcus aureus [6]; 10 mm in the experiment on Candida albicans [9]; 10 mm in the experiment with Aspergillus flavus [11]; 12 mm in the experiment with Aspergillus fumigatus [13]. The zone of inhibition at 10 µg/mL in the experiment with Pseudomonas aeruginosa [14] amounted to 13 mm; with Talaromyces marneffei [15], 12 mm. Moreover, the MIC with Aspergillus fumigatus [2] was found to be 12.5 µg/mL (≈ 25.2 µM); against Pseudomonas aeruginosa [4] it was 12.5 µg/mL (≈ 25.2 µM); in the experiment with Staphylococcus aureus [5], 25 µg/mL (≈ 50.3 µM); with Aspergillus flavus [7] it was 25 µg/mL (≈ 50.3 µM); against Escherichia coli [8], 25 µg/mL (≈ 50.3 µM); against Candida albicans [10] it was 12.5 µg/mL (≈ 25.2 µM). In addition, the MIC in the experiment with Klebsiella pneumoniae [12] and with Talaromyces marneffei [16] was 12.5 µg/mL (≈ 25.2 µM) in each case.

As for `CCOC(=O)C1=C(C)N=c2s/c(=C\c3ccc4c(c3)OCO4)c(=O)n2C1c1ccc(SC)cc1` (configuration not stated), the zone of inhibition at 10 µg/mL in the experiment on Klebsiella pneumoniae [1] came to 10 mm; in the experiment on Escherichia coli [3], 10 mm; in the experiment with Staphylococcus aureus [6], 10 mm; in the experiment with Candida albicans [9], 11 mm; in the experiment on Aspergillus flavus [11], 12 mm; with Aspergillus fumigatus [13], 12 mm. The zone of inhibition at 10 µg/mL in the experiment with Pseudomonas aeruginosa [14] and in the experiment with Talaromyces marneffei [15] was 10 mm throughout. For the same molecule, the minimal inhibitory concentration (MIC) against Aspergillus fumigatus [2] worked out at 12.5 µg/mL (≈ 25.3 µM); against Pseudomonas aeruginosa [4] it was 12.5 µg/mL (≈ 25.3 µM); with Staphylococcus aureus [5] it was 25 µg/mL (≈ 50.5 µM); against Aspergillus flavus [7] it was 25 µg/mL (≈ 50.5 µM); against Escherichia coli [8], 25 µg/mL (≈ 50.5 µM); in the experiment with Candida albicans [10] it was 12.5 µg/mL (≈ 25.3 µM). The minimum inhibitory concentration (MIC) against Klebsiella pneumoniae [12] and in the experiment with Talaromyces marneffei [16] was 12.5 µg/mL (≈ 25.3 µM) throughout.
